Data taken from ChEMBL document CHEMBL1134871, “N-aryl-prolyl-dipeptides as potent antagonists of VLA-4” (Bioorg Med Chem Lett, 2002).
pIC50: −log10 of the molar value.

Experiments:
[1] = Plasma clearance rate in Sprague-Dawley rats; assay type: ADME, organism-based; conditions: rat, read-out: Clp
Procedure, shortened: (§1)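 Sprague–Dawley rats given 1 mg/kg iv and 2 mg/kg po. Plasma half-life taken over 0–8 h.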

[2] = Oral bioavailability in rat (Sprague-Dawley) (dose 1 mg/kg i.v.); assay type: ADME, organism-based; conditions: in vivo, 2 mg/kg; procedure, shortened: as §1
[3] = Plasma half-life was determined in Sprague-Dawley rats after 0-8 hr of administration; assay type: ADME, organism-based; conditions: rat; procedure, shortened: as §1
Integrin alpha-4/beta-7 = molecular target: T1, Integrin alpha-4/beta-7 (Homo sapiens, UniProt P13612+P26010); assay: Inhibition of [125I]MAdCAM-Ig binding to human integrin alpha4-beta7 of RPMI-8866 cells; assay type: cell-based
T1 sequence (P13612 whole entry): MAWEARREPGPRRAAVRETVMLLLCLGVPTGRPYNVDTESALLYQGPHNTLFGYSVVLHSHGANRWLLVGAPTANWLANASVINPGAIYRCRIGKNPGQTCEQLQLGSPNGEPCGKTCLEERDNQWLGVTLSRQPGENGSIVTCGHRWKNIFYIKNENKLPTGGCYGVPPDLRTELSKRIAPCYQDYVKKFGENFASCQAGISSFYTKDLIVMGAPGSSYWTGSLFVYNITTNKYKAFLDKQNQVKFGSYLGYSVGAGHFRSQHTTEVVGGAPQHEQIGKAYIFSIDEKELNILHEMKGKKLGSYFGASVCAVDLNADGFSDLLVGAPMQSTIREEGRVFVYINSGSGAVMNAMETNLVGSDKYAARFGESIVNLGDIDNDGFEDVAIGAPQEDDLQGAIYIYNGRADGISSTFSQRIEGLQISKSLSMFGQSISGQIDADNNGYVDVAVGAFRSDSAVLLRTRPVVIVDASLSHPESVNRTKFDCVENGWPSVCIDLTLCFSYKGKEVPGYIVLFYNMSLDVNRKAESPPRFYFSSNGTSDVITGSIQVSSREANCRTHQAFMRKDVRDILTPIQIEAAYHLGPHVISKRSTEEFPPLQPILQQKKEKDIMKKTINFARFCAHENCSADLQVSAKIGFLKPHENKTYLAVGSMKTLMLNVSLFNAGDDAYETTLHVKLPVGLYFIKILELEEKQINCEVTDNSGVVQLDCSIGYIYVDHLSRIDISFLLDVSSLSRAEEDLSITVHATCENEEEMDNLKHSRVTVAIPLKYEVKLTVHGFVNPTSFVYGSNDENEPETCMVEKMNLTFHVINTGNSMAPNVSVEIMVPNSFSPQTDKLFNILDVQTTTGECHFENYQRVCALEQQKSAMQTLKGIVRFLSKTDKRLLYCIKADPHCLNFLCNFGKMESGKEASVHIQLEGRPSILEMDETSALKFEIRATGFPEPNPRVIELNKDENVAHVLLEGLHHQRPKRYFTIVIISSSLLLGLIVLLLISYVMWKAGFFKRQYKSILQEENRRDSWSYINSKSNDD
T1 sequence (P26010 whole entry): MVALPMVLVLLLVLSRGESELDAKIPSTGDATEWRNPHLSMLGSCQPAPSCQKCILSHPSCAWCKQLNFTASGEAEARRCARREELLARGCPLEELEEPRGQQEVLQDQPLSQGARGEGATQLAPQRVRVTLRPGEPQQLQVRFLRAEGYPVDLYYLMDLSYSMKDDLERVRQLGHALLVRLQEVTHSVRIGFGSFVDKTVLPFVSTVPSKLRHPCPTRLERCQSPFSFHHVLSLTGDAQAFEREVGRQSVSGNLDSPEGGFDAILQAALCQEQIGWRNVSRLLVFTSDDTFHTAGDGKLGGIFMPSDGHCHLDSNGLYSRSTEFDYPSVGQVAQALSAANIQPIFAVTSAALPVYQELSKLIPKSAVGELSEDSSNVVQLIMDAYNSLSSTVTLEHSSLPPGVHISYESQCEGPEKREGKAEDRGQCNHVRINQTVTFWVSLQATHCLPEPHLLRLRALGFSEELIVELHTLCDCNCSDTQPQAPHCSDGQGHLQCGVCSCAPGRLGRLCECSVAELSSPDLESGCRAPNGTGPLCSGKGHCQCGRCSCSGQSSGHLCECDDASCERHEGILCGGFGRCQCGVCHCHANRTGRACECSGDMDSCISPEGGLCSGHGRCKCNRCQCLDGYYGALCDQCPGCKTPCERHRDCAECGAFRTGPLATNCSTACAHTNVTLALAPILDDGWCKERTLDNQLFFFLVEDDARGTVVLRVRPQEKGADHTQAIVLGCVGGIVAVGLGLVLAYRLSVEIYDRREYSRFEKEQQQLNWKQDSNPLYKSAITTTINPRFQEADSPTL

Integrin alpha-4/beta-1 = Integrin alpha-4/beta-1 (Homo sapiens, UniProt P05556+P13612); assay: Inhibition of [125I]VCAM-Ig binding to human integrin alpha4-beta1 (VLA-4) of Jurkat cells; assay type: cell-based
Procedure, shortened: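 Filtered, washed, and bound radiolabel counted by scintillation. DMSO wells set 0% inhibition; cell-free wells set 100%. IC50 from ten-point titration by four-parameter fit, run in duplicate.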

Chain of Integrin alpha-4/beta-1 (P05556 whole entry, one chain of several): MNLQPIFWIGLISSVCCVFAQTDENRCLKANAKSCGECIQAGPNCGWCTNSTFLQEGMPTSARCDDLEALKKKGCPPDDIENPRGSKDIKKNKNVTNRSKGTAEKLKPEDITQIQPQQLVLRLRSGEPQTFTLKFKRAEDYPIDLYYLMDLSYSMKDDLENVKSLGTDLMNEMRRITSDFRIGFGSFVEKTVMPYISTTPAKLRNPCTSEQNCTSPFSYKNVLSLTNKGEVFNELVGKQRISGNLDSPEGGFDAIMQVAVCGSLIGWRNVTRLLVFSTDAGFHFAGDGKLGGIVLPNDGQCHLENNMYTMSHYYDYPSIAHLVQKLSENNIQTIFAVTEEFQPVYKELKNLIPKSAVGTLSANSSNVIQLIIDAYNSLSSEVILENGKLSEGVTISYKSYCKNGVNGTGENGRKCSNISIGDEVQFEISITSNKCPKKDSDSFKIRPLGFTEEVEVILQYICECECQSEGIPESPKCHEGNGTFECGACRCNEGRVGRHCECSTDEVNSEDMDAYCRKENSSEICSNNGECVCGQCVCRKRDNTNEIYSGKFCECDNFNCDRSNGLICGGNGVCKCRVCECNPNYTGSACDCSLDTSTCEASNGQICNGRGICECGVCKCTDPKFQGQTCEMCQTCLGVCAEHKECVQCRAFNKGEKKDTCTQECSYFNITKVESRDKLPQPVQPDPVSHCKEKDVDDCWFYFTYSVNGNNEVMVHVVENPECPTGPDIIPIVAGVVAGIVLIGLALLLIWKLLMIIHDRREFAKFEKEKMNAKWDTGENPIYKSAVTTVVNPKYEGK

SMILES	clearance [1]	bioavailability [2]	half-life [3]	pIC50 (Integrin alpha-4/beta-7)	pIC50 (Integrin alpha-4/beta-1)
COc1cccc(OC)c1-c1ccc(C[C@H](NC(=O)[C@@H]2CCCN2c2ccccc2)C(=O)O)cc1	78 mL/min/kg	14%	36 min	7.68	9.21
COc1cccc(OC)c1-c1ccc(C[C@H](NC(=O)[C@@H]2CCCN2c2cncc3ccccc23)C(=O)O)cc1	–	–	–	7.35	8.96
COc1cccc(OC)c1-c1ccc(C[C@H](NC(=O)[C@@H]2CCCN2c2ccc([N+](=O)[O-])cc2)C(=O)O)cc1	> 100 mL/min/kg	< 1%	84 min	7.77	8.96
COc1cccc(OC)c1-c1ccc(CC(NC(=O)C2(c3ccccc3)CCCC2)C(=O)O)cc1 (stereo unspecified)	22 mL/min/kg	55%	–	6.96	8.49
COc1cccc(OC)c1-c1ccc(C[C@H](NC(=O)[C@@H]2CCCN2c2ccccn2)C(=O)O)cc1	29 mL/min/kg	2%	18 min	7.74	8.72
COc1cccc(OC)c1-c1ccc(C[C@H](NC(=O)[C@@H]2CCCN2c2cncnc2)C(=O)O)cc1	–	–	–	7.73	9.14

Further lines, results first:

clearance [1]	bioavailability [2]	half-life [3]	pIC50 (Integrin alpha-4/beta-7)	pIC50 (Integrin alpha-4/beta-1)	SMILES
–	–	–	7.77	9.42	COc1cccc(OC)c1-c1ccc(C[C@H](NC(=O)[C@@H]2CCCN2c2cc([N+](=O)[O-])cc([N+](=O)[O-])n2)C(=O)O)cc1
127 mL/min/kg	2%	36 min	8.60	10.30	COc1cccc(OC)c1-c1ccc(CC(NC(=O)C2CCCN2S(=O)(=O)c2ccccc2)C(=O)O)cc1 (stereo unspecified)
69 mL/min/kg	< 1%	18 min	8.46	9.43	COc1cccc(OC)c1-c1ccc(C[C@H](NC(=O)[C@@H]2CCCN2c2ccccc2C#N)C(=O)O)cc1
122 mL/min/kg	22%	–	8.30	9.96	COc1cccc(OC)c1-c1ccc(CC(NC(=O)C2(S(=O)(=O)c3ccccc3)CCCC2)C(=O)O)cc1 (stereo unspecified)
43 mL/min/kg	< 1%	12 min	8.26	9.47	COc1cccc(OC)c1-c1ccc(C[C@H](NC(=O)[C@@H]2CCCN2c2cccnc2)C(=O)O)cc1
–	–	–	8.05	9.77	COc1cccc(OC)c1-c1ccc(C[C@H](NC(=O)[C@@H]2CCCN2c2cnccn2)C(=O)O)cc1
64 mL/min/kg	3%	42 min	8.24	9.39	COc1cccc(N2CCC[C@H]2C(=O)N[C@@H](Cc2ccc(-c3c(OC)cccc3OC)cc2)C(=O)O)c1
